For assay [1], the system named is Staphylococcus aureus. The assay is described as follows: Antistaphylococcal activity against epidemic Staphylococcus aureus isolate 16 by CLSI broth microplate assay. Type of assay: functional. In a few lines: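 MIC against MRSA clinical isolate EMRSA-16, measured by CLSI broth microplate dilution. Compounds were dissolved in 60% v/v EtOH, then diluted into broth.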

Assay [2] deals with Staphylococcus aureus. Briefly: Potentiation of oxacillin-induced antistaphylococcal activity against epidemic Staphylococcus aureus isolate 16 at 12.5 ug/mL by CLSI broth microplate assay. Type of assay: functional, organism-based. Summed up: (§1)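 Oxacillin MIC against EMRSA-16 with the analogue held at a fixed concentration. Run in 96-well trays with about 10^4 CFU in 100 μl Mueller–Hinton broth containing 2% w/v NaCl. Compounds were dissolved in 60% v/v EtOH before dilution into broth.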

Assay [3] concerns Staphylococcus aureus. The assay is described as follows: Potentiation of oxacillin-induced antistaphylococcal activity against epidemic Staphylococcus aureus isolate 16 at 6.25 ug/mL by CLSI broth microplate assay. It counts as functional, organism-based. Summed up: as §1

In ChEMBL document CHEMBL1921710, “Anti-staphylococcal activity and β-lactam resistance attenuating capacity of structural analogues of (-)-epicatechin gallate” (2011) one finds MIC and Activity data, which are given here for eight compounds.

As usually defined, the MIC is the smallest concentration in the dilution series that meets the test's criterion for growth inhibition. Low values mean greater potency, high ones weaker potency.

≈ marks a conversion by molar mass, not a printed value. Calls of active or inactive are those of the source.

The compound `O=C(O[C@@H]1Cc2c(O)cc(O)cc2O[C@@H]1c1cc(O)cc(O)c1)c1cc(O)c(O)c(O)c1` displayed an MIC with Staphylococcus aureus [1] of 128 mg/L (≈ 289 µM). In addition, in the assay on Staphylococcus aureus [2], the outcome was Active.
On to `O=C(O[C@@H]1Cc2c(O)cc(O)cc2O[C@@H]1c1cccc(O)c1)c1cc(O)c(O)c(O)c1`, for which it took 128 mg/L (≈ 300 µM) to inhibit growth against Staphylococcus aureus [1] (MIC). Besides, the outcome in the assay with Staphylococcus aureus [2] was Active.
Turning to `O=C(O[C@@H]1Cc2ccccc2O[C@@H]1c1ccccc1)c1cc(O)c(O)c(O)c1`, in the assay with Staphylococcus aureus [1], the MIC is 16 mg/L (≈ 42.3 µM). Besides, the outcome with Staphylococcus aureus [3] and in the assay on Staphylococcus aureus [2] was Active.
Take `O=C(O[C@@H]1Cc2c(O)cc(O)cc2O[C@@H]1c1ccc(O)c(O)c1)c1cc(O)c(O)c(O)c1` [EPICATECHIN GALLATE]: the MIC in the assay on Staphylococcus aureus [1] was determined as 128 mg/L (≈ 289 µM). For the same compound, the result with Staphylococcus aureus [2] was Active.
`Cc1onc(-c2ccccc2)c1C(=O)N[C@@H]1C(=O)N2[C@@H]1SC(C)(C)[C@@H]2C(=O)O` [OXACILLIN] yielded an MIC against Staphylococcus aureus [1] of 512 mg/L (≈ 1280 µM).
As to `O=C(O[C@@H]1Cc2c(O)cc(O)cc2O[C@@H]1c1ccccc1)c1cc(O)c(O)c(O)c1`, in the assay with Staphylococcus aureus [1], it took 64 mg/L (≈ 156 µM) to inhibit growth (MIC). Further, the outcome in the assay with Staphylococcus aureus [3] and with Staphylococcus aureus [2] was Active.
Regarding `O=C(N[C@@H]1Cc2c(O)cc(O)cc2O[C@@H]1c1ccc(O)c(O)c1)c1cc(O)c(O)c(O)c1`, the outcome in the assay with Staphylococcus aureus [2] was Active.
In the case of `O=C(O[C@@H]1Cc2ccccc2O[C@H]1c1ccccc1)c1cc(O)c(O)c(O)c1`, the MIC against Staphylococcus aureus [1] is 16 mg/L (≈ 42.3 µM). The outcome in the assay with Staphylococcus aureus [3] and in the assay on Staphylococcus aureus [2] was Active.
